The source made the active and inactive calls. The rule behind the calls is not given here.
Assays:
[1] = target: Histone-lysine N-methyltransferase EZH2 (Homo sapiens) (UniProt Q15910); test: Inhibition of EZH2 in human PDX LX92 cells assessed as decrease in H3K27me3 level after 7 days by Westernblot analysis; format: cell-based; conditions: time 7.0 day
Procedure, shortened: (§1)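 Ex vivo LX92 cultures (dissociated PDX cells in DMEM:F12 plus EGM-2 growth factors, 5,000 cells/well) given EZH2 inhibitor daily at 1 µM final, DMSO vehicle. Day 7 lysates probed by Western blot for EZH1, EZH2, H3K27me2 and H3K27me3.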

PDX LX92 [2] = test: Antiproliferative activity against human PDX LX92 cells assessed as resazurin conversion measured upto 7 days by alamar blue based assay; format: functional, cell-based; conditions: time <= 7.0 day
Procedure, shortened: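 LX92 PDX dissociated, filtered through 70 µm mesh, washed, red cells lysed; ~1×10^6 viable cells cultured in DMEM:F12 with EGM-2 growth factors. About 72 h after dissociation, seeded 5,000 cells/well; compound added daily at 1 µM final, DMSO vehicle. Viability read by resazurin conversion over time for 7 days; 2-way ANOVA with Dunnett adjustment.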

[3] = Toxicity in athymic nude mouse xenografted with human PDX LX92 cells assessed as tolerability at 100 mg/kg, qd measured upto 42 days; format: organism-based; conditions: in vivo, 1008 h, time < 42 day
Procedure, shortened: (§2)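 Subcutaneous right-flank xenograft of 5×10^6 viable cells in 1:1 HBSS:matrigel; mice randomized at ~150 mm3. Vehicle 0.5% NaCMC with 0.1% Tween-80 in water; dosing Mon-Fri. Tumor volumes and body weights measured twice weekly.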

[4] = Toxicity in athymic nude mouse xenografted with human PDX LX92 cells assessed as tolerability at 100 mg/kg, bid measured upto 42 days; format: organism-based; conditions: in vivo, 1008 h, time < 42 day; procedure, shortened: as §2
PDX LX92 [5] = test: Antitumor activity against human PDX LX92 cells xenografted in athymic nude mouse assessed as reduction of EZH1 level at 100 mg/kg, bid measured upto 42 days by Westernblot analysis; format: functional, organism-based; conditions: time <= 42.0 day
Procedure, shortened: (§3)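 Mice implanted subcutaneously in the right hind flank with 5×10^6 viable cells in 1:1 HBSS:matrigel; randomized at ~150 mm3 tumor volume. Drug formulated in 0.5% NaCMC with 0.1% Tween-80 in water, dosed BID (10AM/4PM), Mon-Fri. Tumors harvested 2 h after final dose for Western blot.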

PDX LX92 [6] = test: Antitumor activity against human PDX LX92 cells xenografted in athymic nude mouse assessed as reduction of EZH2 level at 100 mg/kg, bid measured upto 42 days by Westernblot analysis; format: functional, organism-based; conditions: time <= 42.0 day; procedure, shortened: as §3
PDX LX92 [7] = test: Antitumor activity against human PDX LX92 cells xenografted in athymic nude mouse assessed as reduction of H3K27me2 level at 100 mg/kg, bid measured upto 42 days by Westernblot analysis; format: functional, organism-based; conditions: time <= 42.0 day; procedure, shortened: as §3
PDX LX92 [8] = test: Antitumor activity against human PDX LX92 cells xenografted in athymic nude mouse assessed as reduction of H3K27me3 level at 100 mg/kg, bid measured upto 42 days by Westernblot analysis; format: functional, organism-based; conditions: time <= 42.0 day; procedure, shortened: as §3
[9] = target: Histone-lysine N-methyltransferase EZH2 (Homo sapiens) (UniProt Q15910); test: Inhibition of EZH2 in human PDX LX92 cells assessed as decrease in H3K27me2 level after 7 days by Westernblot analysis; format: cell-based; conditions: time 7.0 day; procedure, shortened: as §1

Sequence of Histone-lysine N-methyltransferase EZH2 (Homo sapiens) (Q15910 whole entry, looked up): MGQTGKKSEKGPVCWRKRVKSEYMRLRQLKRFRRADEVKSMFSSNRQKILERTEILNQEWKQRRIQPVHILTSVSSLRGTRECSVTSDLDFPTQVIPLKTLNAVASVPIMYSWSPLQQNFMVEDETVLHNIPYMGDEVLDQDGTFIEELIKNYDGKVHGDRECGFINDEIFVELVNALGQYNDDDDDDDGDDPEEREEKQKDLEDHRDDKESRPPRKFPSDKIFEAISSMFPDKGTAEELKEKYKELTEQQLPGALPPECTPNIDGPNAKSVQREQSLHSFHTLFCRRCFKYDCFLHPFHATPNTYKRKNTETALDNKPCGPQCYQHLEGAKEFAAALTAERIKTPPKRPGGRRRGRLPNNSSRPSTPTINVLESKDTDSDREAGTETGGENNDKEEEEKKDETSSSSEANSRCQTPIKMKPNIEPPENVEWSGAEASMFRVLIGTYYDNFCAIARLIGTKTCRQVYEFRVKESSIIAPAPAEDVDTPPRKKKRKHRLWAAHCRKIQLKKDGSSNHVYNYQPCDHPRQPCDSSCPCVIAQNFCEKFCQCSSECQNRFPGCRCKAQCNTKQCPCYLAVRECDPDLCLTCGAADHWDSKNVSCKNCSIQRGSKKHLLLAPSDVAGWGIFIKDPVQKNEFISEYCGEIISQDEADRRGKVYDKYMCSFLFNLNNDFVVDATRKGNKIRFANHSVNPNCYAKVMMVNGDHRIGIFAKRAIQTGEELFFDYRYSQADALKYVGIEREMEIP

Compound	inhibition [1]	Activity (PDX LX92 [2])	Activity [3]	Activity [4]	Activity (PDX LX92 [5])	Activity (PDX LX92 [6])	Activity (PDX LX92 [7])	Activity (PDX LX92 [8])	inhibition [9]
CCCc1cc(C)[nH]c(=O)c1CNC(=O)c1cc(-c2ccnc(N3CCN(C)CC3)c2)cc2c1cnn2C(C)C	Active	Active							
CCN(c1cc(-c2ccc(CN3CCOCC3)cc2)cc(C(=O)NCc2c(C)cc(C)[nH]c2=O)c1C)C1CCOCC1 [TAZEMETOSTAT]			Non-Toxic	Non-Toxic	Active	Active	Active	Active	
Cc1cc(C)c(CNC(=O)c2cc(-c3ccc(CN4CCOCC4)cc3)cc3c2cnn3C2CCCC2)c(=O)[nH]1	Active	Active							Active
CCCc1cc(C)[nH]c(=O)c1CNC(=O)c1cc(-c2ccc(N3CCN(C(C)C)CC3)nc2)cc2c1cnn2C(C)C	Active	Active							

Reference: ChEMBL document CHEMBL5712073, “DNA methylation in small cell lung cancer defines distinct disease subtypes and correlates with high expression of EZH2” (Oncogene, 2015)
